This note sets out measurements from ChEMBL document CHEMBL1145979, “Synthetic analogues of the bacterial signal (quorum sensing) molecule N-(3-oxododecanoyl)-L-homoserine lactone as immune modulators” (J Med Chem, 2003).

The first assay is filed under the species Mus musculus. Description: Inhibition of murine splenocyte proliferation. The assay is classed as functional. The method in brief:
(§1)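 Spleens from 8-week-old female BALB/c mice were made into single-cell suspensions and the red cells lysed (Tris/NH4Cl, pH 7.2). Cultured at 100 000 cells per well in complete T-cell medium with ConA 1 μg/mL and doubling-down dilutions of compound from 1 mM to 0.1 μM, 48 h at 37 °C, 5% CO2. Then 0.25 μCi [³H]-thymidine was added for 24 h and uptake counted; IC50 derived.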
A word on the IC50: it is the concentration that inhibits the measured activity by half. Read a high IC50 as a need for much substance. Turning to `CCCCCCCCC(=O)CC(=O)N[C@H]1CCOC1=O`, the IC50 stood at 8.9 µM.
`CCCCCCCCCC(=O)CC(=O)N[C@@H](CCO)C(=O)OC`: the IC50 came out at 53 µM.
On the same count and under the same terms, in the case of `C=CCCCCCCCCC(=O)CC(=O)N[C@H]1CCOC1=O` it was 7 µM; in that of `CCCCCC(=O)CC(=O)N[C@H]1CCOC1=O`, 400 µM; in that of `CCCCCCCC(=O)CC(=O)N[C@H]1CCOC1=O`, 21 µM.
Regarding `CCCCCCCCCCCC(=O)CC(=O)N[C@H]1CCOC1=O`, half-maximal inhibition (IC50) was put at 6.3 µM.
Take `CCCCCCCCCC(=O)CC(=O)N[C@H]1CCOC1=O`: half-maximal inhibition (IC50) required 4 µM.
`CCCCCC(C)CCC(=O)CC(=O)N[C@H]1CCOC1=O` (some centres undefined) returned an IC50 of 5 µM.
`O=C(CCCCCCCCCCBr)CC(=O)N[C@H]1CCOC1=O`: the IC50 was 3 µM.
The same measure, in the same setting: in the case of `CCCCCCCCCC(O)CC(=O)N[C@H]1CCOC1=O` (some centres undefined) it was 12.5 µM.
On the same count and under the same terms, in the case of `CCCCCCCCCCCC(O)CC(=O)N[C@H]1CCOC1=O` (some centres undefined) it was 7 µM.
For the compound `CCCCCCCCCCCC(=O)N[C@H]1CCOC1=O`, the 50% inhibitory concentration (IC50) was determined as 52 µM.
Still for that read-out and setting: then `COC(=O)CCCCCCCCCC(=O)CC(=O)N[C@H]1CCOC1=O`, with 60 µM; and `O=C(CCCCCCCCCBr)CC(=O)N[C@H]1CCOC1=O`, with 6 µM.
Still for that read-out and setting: in the case of `CCCCCCCCCCC(=O)CC(=O)N[C@H]1CCOC1=O` it was 4.3 µM; in that of `CCCCCCCCCC(=O)N[C@H]1CCOC1=O`, 33 µM; in that of `CCCCCCCCCC(=O)CC(=O)NC1CCSC1=O` (centres undefined), 150 µM.
The same measure, in the same setting: in the case of `O=C(CCCCCCCCCO)CC(=O)N[C@H]1CCOC1=O` it was 8 µM; in that of `CCC/C=C/CCCCCCC(=O)CC(=O)N[C@H]1CCOC1=O`, 15 µM; in that of `CCCCCC/C=C\CCCC(=O)CC(=O)N[C@H]1CCOC1=O`, 17 µM.
Compound `C=CCCCCCCCCCC(=O)CC(=O)N[C@H]1CCOC1=O` registered an IC50 of 10 µM.
The same measure, in the same setting: then `CCCCCCCCCCC(=O)N[C@H]1CCOC1=O`, with 90 µM.

The species entered for another assay is Mus musculus. Description: Inhibition of murine splenocyte proliferation; Not active. The assay is classed as functional. The method in brief: as §1
Regarding `CCCCCCCCCC(=O)CC(N)=O`, the IC50 result is “Not Active”.
On the same count and under the same terms, then `O=C(O)CCCCCCCCCCC(=O)CC(=O)N[C@H]1CCOC1=O`, with “Not Active”.
